According to ChEMBL document CHEMBL4814057, “4-4-(Anilinomethyl)-3-[4-(trifluoromethyl)phenyl]-1H-pyrazol-1-ylbenzoic acid derivatives as potent anti-gram-positive bacterial agents” (Eur J Med Chem, 2021):
In brackets after ≈: the same amount, converted by molar mass.

Columns and labels:
Staphylococcus aureus [1] = assay: Antimicrobial activity against methicillin-susceptible Staphylococcus aureus ATCC 25923 assessed as bacterial growth inhibitions by CLSI protocol based microdilution method; type: functional
Staphylococcus aureus [2] = assay: Antimicrobial activity against antibiotic-resistant Staphylococcus aureus BM-2312 assessed as bacterial growth inhibitions by CLSI protocol based microdilution method; type: functional
Staphylococcus aureus [3] = assay: Antimicrobial activity against methicillin-resistant Staphylococcus aureus ATCC 33591 assessed as bacterial growth inhibitions by CLSI protocol based microdilution method; type: functional
Staphylococcus aureus [4] = assay: Antimicrobial activity against methicillin-resistant Staphylococcus aureus ATCC 700699 assessed as bacterial growth inhibitions by CLSI protocol based microdilution method; type: functional
Staphylococcus aureus [5] = assay: Antimicrobial activity against methicillin-resistant Staphylococcus aureus ATCC 33592 assessed as bacterial growth inhibitions by CLSI protocol based microdilution method; type: functional
[6] = tested on: Staphylococcus epidermidis; assay: Antimicrobial activity against methicillin-resistant Staphylococcus epidermidis ATCC 700296 assessed as bacterial growth inhibitions by CLSI protocol based microdilution method; type: functional
Bacillus subtilis = assay: Antimicrobial activity against Bacillus subtilis ATCC 6623 assessed as bacterial growth inhibitions by CLSI protocol based microdilution method; type: functional
How it was run: (§1)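 Broth microdilution starting at 50 µg/ml with 2-fold serial dilutions; run in triplicate.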

Enterococcus faecium [7] = assay: Antimicrobial activity against vancomycin-resistant Enterococcus faecium ATCC 700221 assessed as bacterial growth inhibitions by CLSI protocol based microdilution method; type: functional
Enterococcus faecalis [8] = assay: Antimicrobial activity against vancomycin-susceptible Enterococcus faecalis ATCC 29212 assessed as bacterial growth inhibitions by CLSI protocol based microdilution method
Enterococcus faecium [9] = assay: Antimicrobial activity against vancomycin-resistant Enterococcus faecium clinical isolate 1088051 by CLSI-based broth microdilution assay; type: functional
Enterococcus faecium [10] = assay: Antimicrobial activity against vancomycin-resistant Enterococcus faecium clinical isolate 1091563 by CLSI-based broth microdilution assay; type: functional
Enterococcus faecium [11] = assay: Antimicrobial activity against vancomycin-resistant Enterococcus faecium clinical isolate 1091720 by CLSI-based broth microdilution assay; type: functional
Enterococcus faecium [12] = assay: Antimicrobial activity against vancomycin-resistant Enterococcus faecium clinical isolate 1094112 by CLSI-based broth microdilution assay; type: functional
Enterococcus faecium [13] = assay: Antimicrobial activity against vancomycin-resistant Enterococcus faecium clinical isolate 1100440 by CLSI-based broth microdilution assay; type: functional
Enterococcus faecium [14] = assay: Antimicrobial activity against vancomycin-resistant Enterococcus faecium clinical isolate 1088168 by CLSI-based broth microdilution assay; type: functional
Enterococcus faecium [15] = assay: Antimicrobial activity against vancomycin-resistant Enterococcus faecium clinical isolate 1088228 by CLSI-based broth microdilution assay; type: functional
Enterococcus faecium [16] = assay: Antimicrobial activity against vancomycin-resistant Enterococcus faecium clinical isolate 1088925 by CLSI-based broth microdilution assay; type: functional
Enterococcus faecium [17] = assay: Antimicrobial activity against vancomycin-resistant Enterococcus faecium clinical isolate 1089544 by CLSI-based broth microdilution assay; type: functional
Enterococcus faecium [18] = assay: Antimicrobial activity against vancomycin-resistant Enterococcus faecium clinical isolate 1091282 by CLSI-based broth microdilution assay; type: functional
Staphylococcus aureus [19] = assay: Antimicrobial activity against methicillin-sensitive Staphylococcus aureus ATCC 29213 by CLSI-based broth microdilution assay; type: functional
Staphylococcus aureus [20] = assay: Antimicrobial activity against methicillin-sensitive Staphylococcus aureus clinical isolate 1088105 by CLSI-based broth microdilution assay; type: functional
Staphylococcus aureus [21] = assay: Antimicrobial activity against methicillin-sensitive Staphylococcus aureus clinical isolate 1088626 by CLSI-based broth microdilution assay; type: functional
Staphylococcus aureus [22] = assay: Antimicrobial activity against methicillin-resistant Staphylococcus aureus clinical isolate 1088064 by CLSI-based broth microdilution assay; type: functional
Staphylococcus aureus [23] = assay: Antimicrobial activity against methicillin-resistant Staphylococcus aureus clinical isolate 1088610 by CLSI-based broth microdilution assay; type: functional
Staphylococcus aureus [24] = assay: Antimicrobial activity against methicillin-resistant Staphylococcus aureus clinical isolate 1088888 by CLSI-based broth microdilution assay; type: functional
Staphylococcus aureus [25] = assay: Antimicrobial activity against methicillin-resistant Staphylococcus aureus clinical isolate 1089106 by CLSI-based broth microdilution assay; type: functional
Staphylococcus aureus [26] = assay: Antimicrobial activity against methicillin-sensitive Staphylococcus aureus clinical isolate 1088060 by CLSI-based broth microdilution assay; type: functional; how it was run: as §1
Enterococcus faecalis [27] = assay: Antibiofilm activity against Enterococcus faecalis ATCC 29212 assessed as inhibition of biofilm formation at 2 times MIC after 24 hrs by crystal violet staining based assay relative to control; type: functional; design: scale not given: the % may be the effect or the level left
How it was run: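 Overnight culture brought to 0.5 McFarland in PBS, diluted 1:100 in CAMHB with 1% glucose. Inhibition: cells plus compound (in DMSO) at 2x, 1x, 0.5xMIC, 24 h at 35 °C, triplicate. Destruction: 24 h biofilm grown without drug, washed, fresh medium with compound, further 24 h. Then washed, dried, 0.1% crystal violet, solubilized in 33% acetic acid, OD 620 nm. Controls are DMSO-only and broth-only wells.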

N#Cc1ccc(NCc2cn(-c3ccc(C(=O)O)cc3)nc2-c2ccc(C(F)(F)F)cc2)cc1C(F)(F)F
MIC (Staphylococcus aureus [1]): 1.56 µg/mL (≈ 2.94 µM) | MIC (Staphylococcus aureus [2]): 1.56 µg/mL (≈ 2.94 µM) | MIC (Staphylococcus aureus [3]): 0.78 µg/mL (≈ 1.47 µM) | MIC (Staphylococcus aureus [4]): 1.56 µg/mL (≈ 2.94 µM) | MIC (Staphylococcus aureus [5]): 0.78 µg/mL (≈ 1.47 µM) | MIC [6]: 3.12 µg/mL (≈ 5.88 µM) | MIC (Bacillus subtilis): 0.78 µg/mL (≈ 1.47 µM) | MIC (Enterococcus faecium [7]): 6.25 µg/mL (≈ 11.8 µM) | MIC (Enterococcus faecalis [8]): 12.5 µg/mL (≈ 23.6 µM)

O=C(O)c1ccc(-n2cc(CNc3ccc(Cl)c(Cl)c3F)c(-c3ccc(C(F)(F)F)cc3)n2)cc1
MIC (Staphylococcus aureus [1]): 0.78 µg/mL (≈ 1.49 µM) | MIC (Staphylococcus aureus [2]): 0.78 µg/mL (≈ 1.49 µM) | MIC (Staphylococcus aureus [3]): 0.78 µg/mL (≈ 1.49 µM) | MIC (Staphylococcus aureus [4]): 0.78 µg/mL (≈ 1.49 µM) | MIC (Staphylococcus aureus [5]): 0.78 µg/mL (≈ 1.49 µM) | MIC [6]: 0.78 µg/mL (≈ 1.49 µM) | MIC (Bacillus subtilis): 0.78 µg/mL (≈ 1.49 µM) | MIC (Enterococcus faecium [7]): 0.78 µg/mL (≈ 1.49 µM) | MIC (Enterococcus faecalis [8]): 1.56 µg/mL (≈ 2.98 µM)

Cc1ccc(NCc2cn(-c3ccc(C(=O)O)cc3)nc2-c2ccc(C(F)(F)F)cc2)cc1Cl
MIC (Staphylococcus aureus [1]): 0.78 µg/mL (≈ 1.61 µM) | MIC (Staphylococcus aureus [2]): 0.78 µg/mL (≈ 1.61 µM) | MIC (Staphylococcus aureus [3]): 0.78 µg/mL (≈ 1.61 µM) | MIC (Staphylococcus aureus [4]): 0.78 µg/mL (≈ 1.61 µM) | MIC (Staphylococcus aureus [5]): 0.78 µg/mL (≈ 1.61 µM) | MIC [6]: 1.56 µg/mL (≈ 3.21 µM) | MIC (Bacillus subtilis): 0.78 µg/mL (≈ 1.61 µM) | MIC (Enterococcus faecium [7]): 0.78 µg/mL (≈ 1.61 µM) | MIC (Enterococcus faecalis [8]): 3.12 µg/mL (≈ 6.42 µM)

Cc1onc(-c2ccccc2)c1C(=O)N[C@@H]1C(=O)N2[C@@H]1SC(C)(C)[C@@H]2C(=O)O [OXACILLIN]
MIC (Enterococcus faecium [9]): > 32 µg/mL | MIC (Enterococcus faecium [10]): > 32 µg/mL | MIC (Enterococcus faecium [11]): > 32 µg/mL | MIC (Enterococcus faecium [12]): > 32 µg/mL | MIC (Enterococcus faecium [13]): > 32 µg/mL | MIC (Enterococcus faecium [14]): > 32 µg/mL | MIC (Enterococcus faecium [15]): > 32 µg/mL | MIC (Enterococcus faecium [16]): > 32 µg/mL | MIC (Enterococcus faecium [17]): > 32 µg/mL | MIC (Enterococcus faecium [18]): > 32 µg/mL | MIC (Staphylococcus aureus [19]): 1 µg/mL (≈ 2.49 µM) | MIC (Staphylococcus aureus [20]): 1 µg/mL (≈ 2.49 µM) | MIC (Staphylococcus aureus [21]): 0.5 µg/mL (≈ 1.25 µM) | MIC (Staphylococcus aureus [22]): 0.5 µg/mL (≈ 1.25 µM) | MIC (Staphylococcus aureus [23]): 0.5 µg/mL (≈ 1.25 µM) | MIC (Staphylococcus aureus [24]): 1 µg/mL (≈ 2.49 µM) | MIC (Staphylococcus aureus [25]): 1 µg/mL (≈ 2.49 µM)

C[C@@H](O)[C@H]1C(=O)N2C(C(=O)O)=C(S[C@@H]3CN[C@H](C(=O)N(C)C)C3)[C@H](C)[C@H]12 [MEROPENEM]
MIC (Enterococcus faecium [9]): 2 µg/mL (≈ 5.22 µM) | MIC (Enterococcus faecium [10]): 2 µg/mL (≈ 5.22 µM) | MIC (Enterococcus faecium [11]): 8 µg/mL (≈ 20.9 µM) | MIC (Enterococcus faecium [12]): 8 µg/mL (≈ 20.9 µM) | MIC (Enterococcus faecium [13]): 4 µg/mL (≈ 10.4 µM) | MIC (Enterococcus faecium [14]): 4 µg/mL (≈ 10.4 µM) | MIC (Staphylococcus aureus [19]): 0.06 µg/mL (≈ 0.156 µM) | MIC (Staphylococcus aureus [26]): 0.06 µg/mL (≈ 0.156 µM) | MIC (Staphylococcus aureus [20]): 0.12 µg/mL (≈ 0.313 µM) | MIC (Staphylococcus aureus [21]): 0.06 µg/mL (≈ 0.156 µM)

O=C(O)c1ccc(-n2cc(CNc3cc(F)c(F)c(F)c3)c(-c3ccc(C(F)(F)F)cc3)n2)cc1
MIC (Staphylococcus aureus [1]): 0.78 µg/mL (≈ 1.59 µM) | MIC (Staphylococcus aureus [2]): 0.78 µg/mL (≈ 1.59 µM) | MIC (Staphylococcus aureus [3]): 0.78 µg/mL (≈ 1.59 µM) | MIC (Staphylococcus aureus [4]): 0.78 µg/mL (≈ 1.59 µM) | MIC (Staphylococcus aureus [5]): 0.78 µg/mL (≈ 1.59 µM) | MIC [6]: 1.56 µg/mL (≈ 3.17 µM) | MIC (Bacillus subtilis): 0.78 µg/mL (≈ 1.59 µM) | MIC (Enterococcus faecium [7]): 0.78 µg/mL (≈ 1.59 µM) | MIC (Enterococcus faecalis [8]): 1.56 µg/mL (≈ 3.17 µM)

O=C(O)c1ccc(-n2cc(CNc3cc(Cl)c(F)c(Cl)c3F)c(-c3ccc(C(F)(F)F)cc3)n2)cc1
MIC (Staphylococcus aureus [1]): 0.78 µg/mL (≈ 1.44 µM) | MIC (Staphylococcus aureus [2]): 0.78 µg/mL (≈ 1.44 µM) | MIC (Staphylococcus aureus [3]): 0.78 µg/mL (≈ 1.44 µM) | MIC (Staphylococcus aureus [4]): 0.78 µg/mL (≈ 1.44 µM) | MIC (Staphylococcus aureus [5]): 0.78 µg/mL (≈ 1.44 µM) | MIC [6]: 0.78 µg/mL (≈ 1.44 µM) | MIC (Bacillus subtilis): 0.78 µg/mL (≈ 1.44 µM) | MIC (Enterococcus faecium [7]): 0.78 µg/mL (≈ 1.44 µM) | Activity (Enterococcus faecalis [27]): 80% | MIC (Enterococcus faecalis [8]): 0.78 µg/mL (≈ 1.44 µM)
